Blank lines part the entries; values can stand above or below the compound they belong to. Active and inactive are the calls of the source. The rule behind the calls is not given here.
Experiments:
[1] = molecular target: Neurogenic locus notch homolog protein 1 (Homo sapiens) (UniProt P46531); experiment: Inhibition of doxycycline-induced recombinant mouse N-terminal FLAG-tagged Notch1 (1704 to 2531 residues) activation expressed in human LS174T cells assessed as reduction in Hes5 level at 0.1 to 1 uM after 12 hrs by Western blot analysis; assay type: cell-based
Summary of the method: (§1)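 LS174T Notch cells (Tet-On LS174T, N-terminally FLAG-tagged mouse Notch1(1704-2531), stable 12×RBP-J luciferase reporter) seeded 1 × 10^6 cells per 6 cm dish for 12 h at 37 °C. Dox 50 ng/mL for 12 h, then fresh medium with compound for 12 h. Whole-cell lysates, SDS-PAGE, PVDF, ECL detection. Anti-Flag used for the Notch1 fragment; β-actin internal control.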

MEB5 [2] = experiment: Induction of neuronal differentiation in mouse MEB5 cells assessed as number of neurons at 10 uM after 4 days by Tuj1 staining based immunofluorescence analysis (reference value: 13.3 %); assay type: functional
Summary of the method: (§2)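 MEB5 mouse neurospheres were chemically dissociated and seeded at 2 × 10^6 cells/well on coverslips coated with poly-L-lysine and fibronectin/laminin. After 12 h in proliferation medium, cells were washed with NeuroCult basal medium and treated for 4 days in differentiation medium. They were then fixed in 4% paraformaldehyde and immunostained for Tuj-1 (neurons) and GFAP (astrocytes), with TO-PRO-3 nuclear counterstain. Confocal imaging used four fields per well and three wells per condition, covering over 4000 cells and 670 neurites per sample.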

[3] = molecular target: Neurogenic locus notch homolog protein 1 (Mus musculus) (UniProt Q01705); experiment: Inhibition of recombinant mouse Notch1-RAMIC expressed in MEB5 cells harboring TP1 assessed as luciferase activity at 10 uM after 12 hrs by Dual-Glo luciferase assay (reference value: 0.258); assay type: cell-based
[4] = molecular target: Neurogenic locus notch homolog protein 1 (Mus musculus) (UniProt Q01705); experiment: Inhibition of recombinant mouse Notch1-RAMIC expressed in MEB5 cells assessed as reduction in doxycycline-induced NICD expression at 10 uM after 12 hrs by Western blot analysis; assay type: cell-based
Summary of the method: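 Dissociated MEB5 cells were seeded at 2 × 10^6 cells/well in 6 cm dishes coated with poly-L-lysine and fibronectin/laminin. After 12 h in proliferation medium, cells were washed with serum-free NeuroCult basal medium and treated in differentiation medium with 10 μM for 12 h. Whole-cell lysates were run on SDS-PAGE and immunoblotted for NICD, with ECL detection.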

MEB5 [5] = experiment: Induction of neuronal differentiation in mouse MEB5 cells assessed as increase in neurite extension length at 10 uM after 4 days by Tuj1 staining based immunofluorescence analysis relative to control; assay type: functional; summary of the method: as §2
[6] = molecular target: Neurogenic locus notch homolog protein 1 (Homo sapiens) (UniProt P46531); experiment: Inhibition of doxycycline-induced recombinant mouse N-terminal FLAG-tagged Notch1 (1704 to 2531 residues) activation expressed in human LS174T cells assessed as reduction in Hes1 level at 0.1 to 1 uM after 12 hrs by Western blot analysis; assay type: cell-based; summary of the method: as §1
MEB5 [7] = experiment: Induction of neuronal differentiation in mouse MEB5 cells assessed as reduction in astrocytes at 10 uM after 4 days by GFAP staining based immunofluorescence analysis; assay type: functional, cell-based; summary of the method: as §2
MEB5 [8] = experiment: Induction of neuronal differentiation in mouse MEB5 cells assessed as neurite length at 10 uM after 4 days by Tuj1 staining based immunofluorescence analysis (reference value: 14.3 micrometer); assay type: functional; summary of the method: as §2
[9] = molecular target: Gamma-secretase (Homo sapiens) (UniProt Q96BI3+Q9NZ42+Q8WW43+P49768+Q92542+P49810); experiment: Effect on gamma-secretase activity in human LS174T cells harboring mouse N-terminal FLAG-tagged Notch1 (1704 to 2531 residues) after 12 hrs by Western blot analysis; assay type: cell-based
[10] = Inhibition of recombinant mouse N-terminal FLAG-tagged Notch1 (1704 to 2531 residues) expressed in human LS174T cells assessed as reduction in doxycycline-induced NICD expression after 12 hrs by Bright-Glo luciferase reporter gene assay; assay type: cell-based
Summary of the method: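 LS174T Notch cells seeded 2 × 10^4 cells/well, 12 h at 37 °C. Dox 50 ng/mL for 12 h, then Dox-free medium with samples for 12 h at 37 °C in 0.1% DMSO. Luciferase read with Bright-Glo. Viability measured in parallel by fluorometric microculture cytotoxicity assay. SD, n = 3.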

MEB5 [11] = experiment: Effect on gamma-secretase activity in mouse MEB5 cells assessed as PS2 expression at 1 uM after 24 hrs by Western blot analysis; assay type: cell-based
Summary of the method: (§3)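 MEB5 mouse neural stem cells dissociated and seeded on poly-L-lysine and fibronectin/laminin-coated 6 cm dishes in proliferation medium for 12 h. Washed with NeuroCult basal medium, then compound given in differentiation medium for 24 h. Lysates analysed by Western blot (SDS-PAGE, PVDF, ECL); γ-secretase antibody sampler kit used for γ-secretase components.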

MEB5 [12] = experiment: Induction of neuronal differentiation in mouse MEB5 cells assessed as number of neurons at 1 uM after 4 days by Tuj1 staining based immunofluorescence analysis (reference value: 13.3 %); assay type: functional
MEB5 [13] = experiment: Induction of neuronal differentiation in mouse MEB5 cells assessed as neurite length at 1 uM after 4 days by Tuj1 staining based immunofluorescence analysis (reference value: 14.3 micrometer); assay type: functional
[14] = molecular target: Neurogenic locus notch homolog protein 1 (Mus musculus) (UniProt Q01705); experiment: Inhibition of Notch1 in mouse MEB5 cells assessed as reduction in NICD expression at 1 uM after 24 hrs in presence of proteasome inhibitor MG132 by Western blot analysis; assay type: cell-based
MEB5 [15] = experiment: Effect on gamma-secretase activity in mouse MEB5 cells assessed as PS1 expression at 1 uM after 24 hrs by Western blot analysis; assay type: cell-based; summary of the method: as §3
LS174T = experiment: Effect on Notch1 (1704 to 2531 residues) expression in human LS174T cells at 0.001 to 10 uM after 12 hrs by Western blot analysis; assay type: functional, cell-based; summary of the method: as §1
[16] = molecular target: Neurogenic locus notch homolog protein 1 (Mus musculus) (UniProt Q01705); experiment: Inhibition of Notch1 in mouse MEB5 cells assessed as reduction in Hes5 expression at 1 uM after 24 hrs by Western blot analysis; assay type: cell-based; summary of the method: as §3
MEB5 [17] = experiment: Effect on gamma-secretase activity in mouse MEB5 cells assessed as nicastrin expression at 1 uM after 24 hrs by Western blot analysis; assay type: cell-based; summary of the method: as §3
MEB5 [18] = experiment: Induction of neuronal differentiation in mouse MEB5 cells assessed as reduction in astrocytes at 1 uM after 4 days by GFAP staining based immunofluorescence analysis; assay type: functional, cell-based
MEB5 [19] = experiment: Effect on gamma-secretase activity in mouse MEB5 cells assessed as PEN2 expression at 1 uM after 24 hrs by Western blot analysis; assay type: cell-based; summary of the method: as §3
[20] = molecular target: Neurogenic locus notch homolog protein 1 (Mus musculus) (UniProt Q01705); experiment: Inhibition of Notch1 in mouse MEB5 cells assessed as reduction in Hes1 expression at 1 uM after 24 hrs by Western blot analysis; assay type: cell-based; summary of the method: as §3
MEB5 [21] = experiment: Inhibition of Wnt signaling in mouse MEB5 cells assessed as reduction in beta-catenin level up to 1 uM after 12 to 24 hrs by Western blot analysis; assay type: cell-based
MEB5 [22] = experiment: Induction of neuronal differentiation in mouse MEB5 cells assessed as increase in neurite extension length at 1 uM after 4 days by Tuj1 staining based immunofluorescence analysis relative to control; assay type: functional
[23] = molecular target: Neurogenic locus notch homolog protein 1 (Mus musculus) (UniProt Q01705); experiment: Inhibition of Notch1 in mouse MEB5 cells assessed as reduction in NICD expression at 1 uM after 24 hrs by Western blot analysis; assay type: cell-based; summary of the method: as §3

Neurogenic locus notch homolog protein 1 (Homo sapiens), sequence (P46531 whole entry, the tested form may be a part): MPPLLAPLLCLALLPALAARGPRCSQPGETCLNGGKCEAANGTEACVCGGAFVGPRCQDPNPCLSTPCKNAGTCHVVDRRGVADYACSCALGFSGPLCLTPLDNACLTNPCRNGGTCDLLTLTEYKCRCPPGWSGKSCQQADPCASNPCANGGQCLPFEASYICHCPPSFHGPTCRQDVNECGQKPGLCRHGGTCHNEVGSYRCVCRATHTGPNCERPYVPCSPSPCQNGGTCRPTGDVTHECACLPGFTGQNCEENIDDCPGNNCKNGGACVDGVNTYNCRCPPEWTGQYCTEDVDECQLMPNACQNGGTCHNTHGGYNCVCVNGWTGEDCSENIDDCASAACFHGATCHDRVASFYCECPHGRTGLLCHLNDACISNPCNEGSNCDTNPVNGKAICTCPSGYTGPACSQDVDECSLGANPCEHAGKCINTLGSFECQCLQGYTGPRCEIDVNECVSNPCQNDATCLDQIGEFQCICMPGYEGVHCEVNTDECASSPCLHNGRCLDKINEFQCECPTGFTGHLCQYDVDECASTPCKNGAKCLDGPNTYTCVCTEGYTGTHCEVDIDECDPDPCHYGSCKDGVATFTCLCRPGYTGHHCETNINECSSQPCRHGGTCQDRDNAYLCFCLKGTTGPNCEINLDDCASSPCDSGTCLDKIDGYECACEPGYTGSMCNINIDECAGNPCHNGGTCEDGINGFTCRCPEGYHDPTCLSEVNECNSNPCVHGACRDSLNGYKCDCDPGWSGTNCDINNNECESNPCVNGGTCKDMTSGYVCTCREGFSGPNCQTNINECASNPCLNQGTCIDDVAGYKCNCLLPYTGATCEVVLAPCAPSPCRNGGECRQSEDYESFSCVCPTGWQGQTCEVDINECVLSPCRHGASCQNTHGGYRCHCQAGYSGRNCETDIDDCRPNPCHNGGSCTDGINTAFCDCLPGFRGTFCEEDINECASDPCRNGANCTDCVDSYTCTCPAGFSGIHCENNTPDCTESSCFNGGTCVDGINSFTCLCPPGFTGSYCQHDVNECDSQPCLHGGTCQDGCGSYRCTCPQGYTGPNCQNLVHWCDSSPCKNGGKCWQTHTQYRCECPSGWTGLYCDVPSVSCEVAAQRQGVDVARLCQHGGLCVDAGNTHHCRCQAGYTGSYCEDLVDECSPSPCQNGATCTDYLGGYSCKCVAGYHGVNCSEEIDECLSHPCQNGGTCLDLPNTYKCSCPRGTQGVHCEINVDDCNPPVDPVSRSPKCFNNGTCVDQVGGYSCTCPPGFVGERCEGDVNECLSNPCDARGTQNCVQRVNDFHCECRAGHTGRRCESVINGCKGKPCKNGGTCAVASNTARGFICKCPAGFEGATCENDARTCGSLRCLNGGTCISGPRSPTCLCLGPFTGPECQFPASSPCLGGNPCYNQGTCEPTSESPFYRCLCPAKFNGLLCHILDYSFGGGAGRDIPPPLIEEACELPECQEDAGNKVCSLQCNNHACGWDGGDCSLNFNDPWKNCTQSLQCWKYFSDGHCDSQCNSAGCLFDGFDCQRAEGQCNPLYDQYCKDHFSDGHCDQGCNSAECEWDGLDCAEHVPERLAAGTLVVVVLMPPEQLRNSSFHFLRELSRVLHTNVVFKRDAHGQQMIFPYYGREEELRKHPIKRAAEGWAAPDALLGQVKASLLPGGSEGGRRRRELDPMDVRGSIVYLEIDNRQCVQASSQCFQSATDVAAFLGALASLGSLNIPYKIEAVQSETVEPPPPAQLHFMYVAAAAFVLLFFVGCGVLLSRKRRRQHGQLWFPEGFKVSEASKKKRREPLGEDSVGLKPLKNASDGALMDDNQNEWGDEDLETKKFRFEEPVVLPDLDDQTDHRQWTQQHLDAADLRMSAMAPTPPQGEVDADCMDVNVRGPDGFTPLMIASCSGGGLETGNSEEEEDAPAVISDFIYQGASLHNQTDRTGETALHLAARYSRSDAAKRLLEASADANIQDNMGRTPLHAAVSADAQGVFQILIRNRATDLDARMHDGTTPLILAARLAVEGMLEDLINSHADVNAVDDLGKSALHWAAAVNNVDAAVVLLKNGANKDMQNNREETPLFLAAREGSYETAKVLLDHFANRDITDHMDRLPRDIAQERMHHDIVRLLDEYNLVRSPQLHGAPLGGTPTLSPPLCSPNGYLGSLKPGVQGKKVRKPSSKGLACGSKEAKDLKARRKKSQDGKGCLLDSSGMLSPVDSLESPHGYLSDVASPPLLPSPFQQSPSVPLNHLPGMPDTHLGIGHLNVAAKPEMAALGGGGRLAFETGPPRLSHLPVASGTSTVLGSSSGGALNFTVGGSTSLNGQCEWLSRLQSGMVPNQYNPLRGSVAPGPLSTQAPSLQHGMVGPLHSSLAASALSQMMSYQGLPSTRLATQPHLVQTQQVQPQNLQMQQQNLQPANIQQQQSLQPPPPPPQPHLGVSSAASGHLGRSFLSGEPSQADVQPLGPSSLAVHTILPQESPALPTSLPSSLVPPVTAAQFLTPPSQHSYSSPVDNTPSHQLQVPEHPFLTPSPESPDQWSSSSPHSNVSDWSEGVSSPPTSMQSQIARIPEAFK
Neurogenic locus notch homolog protein 1 (Mus musculus), sequence (Q01705 whole entry): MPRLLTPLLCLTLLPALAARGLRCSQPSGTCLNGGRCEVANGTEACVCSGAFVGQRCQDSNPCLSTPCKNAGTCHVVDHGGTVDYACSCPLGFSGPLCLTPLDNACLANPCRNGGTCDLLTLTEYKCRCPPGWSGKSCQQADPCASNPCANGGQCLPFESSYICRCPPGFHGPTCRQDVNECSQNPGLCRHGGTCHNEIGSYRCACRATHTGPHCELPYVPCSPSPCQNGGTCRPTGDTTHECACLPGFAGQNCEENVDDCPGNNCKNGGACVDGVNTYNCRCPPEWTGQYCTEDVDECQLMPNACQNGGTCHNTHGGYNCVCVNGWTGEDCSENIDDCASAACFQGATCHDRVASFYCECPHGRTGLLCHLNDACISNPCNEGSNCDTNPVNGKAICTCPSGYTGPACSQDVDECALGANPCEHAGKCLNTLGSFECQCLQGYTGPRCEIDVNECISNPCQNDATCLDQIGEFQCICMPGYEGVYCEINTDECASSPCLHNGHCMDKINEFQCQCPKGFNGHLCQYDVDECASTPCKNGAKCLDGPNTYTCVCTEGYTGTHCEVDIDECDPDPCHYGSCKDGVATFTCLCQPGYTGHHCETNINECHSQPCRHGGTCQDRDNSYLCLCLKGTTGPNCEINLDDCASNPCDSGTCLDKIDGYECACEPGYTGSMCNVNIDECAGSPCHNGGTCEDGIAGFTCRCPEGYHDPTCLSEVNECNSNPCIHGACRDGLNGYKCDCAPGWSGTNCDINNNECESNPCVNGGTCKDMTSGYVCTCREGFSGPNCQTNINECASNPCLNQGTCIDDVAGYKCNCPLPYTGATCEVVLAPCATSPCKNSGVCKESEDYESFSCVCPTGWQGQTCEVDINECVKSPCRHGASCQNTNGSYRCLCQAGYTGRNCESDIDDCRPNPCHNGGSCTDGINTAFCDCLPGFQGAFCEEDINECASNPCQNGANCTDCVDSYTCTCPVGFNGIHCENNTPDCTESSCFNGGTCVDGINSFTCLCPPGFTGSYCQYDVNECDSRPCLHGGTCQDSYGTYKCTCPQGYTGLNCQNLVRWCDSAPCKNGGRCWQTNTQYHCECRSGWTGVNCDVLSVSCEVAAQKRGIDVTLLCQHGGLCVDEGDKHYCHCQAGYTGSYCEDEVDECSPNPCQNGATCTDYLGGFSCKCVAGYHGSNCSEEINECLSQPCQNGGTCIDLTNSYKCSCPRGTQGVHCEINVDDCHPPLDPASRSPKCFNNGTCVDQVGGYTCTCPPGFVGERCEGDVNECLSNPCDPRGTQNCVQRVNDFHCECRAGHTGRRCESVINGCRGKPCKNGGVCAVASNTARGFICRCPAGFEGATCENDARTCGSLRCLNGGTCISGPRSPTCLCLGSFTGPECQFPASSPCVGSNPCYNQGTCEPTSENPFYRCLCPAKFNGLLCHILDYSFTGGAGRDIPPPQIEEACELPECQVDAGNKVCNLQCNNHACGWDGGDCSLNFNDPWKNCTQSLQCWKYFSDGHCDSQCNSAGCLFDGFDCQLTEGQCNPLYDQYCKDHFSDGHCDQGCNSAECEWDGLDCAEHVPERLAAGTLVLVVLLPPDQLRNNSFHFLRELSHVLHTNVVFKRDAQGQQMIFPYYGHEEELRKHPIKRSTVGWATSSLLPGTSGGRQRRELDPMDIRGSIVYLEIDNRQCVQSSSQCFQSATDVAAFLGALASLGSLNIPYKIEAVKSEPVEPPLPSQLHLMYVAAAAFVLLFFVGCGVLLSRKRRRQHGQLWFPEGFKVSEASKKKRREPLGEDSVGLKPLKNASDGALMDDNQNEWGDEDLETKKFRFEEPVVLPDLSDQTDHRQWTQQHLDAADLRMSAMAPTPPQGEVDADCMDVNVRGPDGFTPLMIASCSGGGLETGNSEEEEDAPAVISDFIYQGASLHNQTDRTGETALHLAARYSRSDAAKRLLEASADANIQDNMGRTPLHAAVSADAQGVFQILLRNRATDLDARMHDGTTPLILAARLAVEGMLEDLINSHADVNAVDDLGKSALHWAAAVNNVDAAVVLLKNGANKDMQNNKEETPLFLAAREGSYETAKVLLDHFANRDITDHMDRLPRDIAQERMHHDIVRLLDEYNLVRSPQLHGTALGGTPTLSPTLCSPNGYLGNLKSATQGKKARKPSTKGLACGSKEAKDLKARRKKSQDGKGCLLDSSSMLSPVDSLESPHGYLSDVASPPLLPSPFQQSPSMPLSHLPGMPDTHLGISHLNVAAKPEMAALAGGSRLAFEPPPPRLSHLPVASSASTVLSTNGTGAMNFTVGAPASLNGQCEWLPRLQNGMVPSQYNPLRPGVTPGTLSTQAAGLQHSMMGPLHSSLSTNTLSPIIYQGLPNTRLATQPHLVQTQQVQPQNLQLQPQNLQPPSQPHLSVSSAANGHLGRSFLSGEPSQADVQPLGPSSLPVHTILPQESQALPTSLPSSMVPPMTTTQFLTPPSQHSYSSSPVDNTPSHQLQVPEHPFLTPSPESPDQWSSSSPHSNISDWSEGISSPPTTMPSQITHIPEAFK

inhibition [1]: Active
Activity [3]: 0.004
inhibition [4]: Active
inhibition [6]: Active
SMILES: C[C@H](NC(=O)Cc1cc(F)cc(F)c1)C(=O)N[C@H](C(=O)OC(C)(C)C)c1ccccc1
Activity (MEB5 [2]): 19.7%
Activity (MEB5 [5]): 43%
Activity (MEB5 [7]): Active
Activity (MEB5 [8]): 20.5 um

SMILES: CC(=O)O[C@H]1C[C@@H](C)O[C@H]2O[C@@H]3C[C@@H]4CC[C@@H]5[C@H](CC[C@]6(C)[C@@H](C7=CC(=O)OC7)CC[C@]56O)[C@@]4(C=O)C[C@H]3O[C@]21O
Activity [9]: inactive
inhibition [10]: Dose-dependent effect

SMILES: COC(=O)[C@@]1(O)C[C@@H](C)O[C@H]1O[C@@H]1C[C@@H]2CC[C@@H]3[C@H](CC[C@]4(C)[C@@H](C5=CC(=O)OC5)[C@H](O)C[C@]34O)[C@@]2(C=O)C[C@H]1O
inhibition [10]: Dose-dependent effect

SMILES: C[C@@H]1CC(=O)[C@]2(O)O[C@@H]3C[C@@]4(C=O)[C@@H](CC[C@@H]5[C@@H]4CC[C@]4(C)[C@@H](C6=CC(=O)OC6)CC[C@]54O)C[C@H]3O[C@@H]2O1
inhibition [10]: Dose-dependent effect

SMILES: C[C@@H]1C[C@@]2(N=CCS2)[C@]2(O)O[C@@H]3C[C@@]4(C=O)[C@@H](CC[C@@H]5[C@@H]4CC[C@]4(C)[C@@H](C6=CC(=O)OC6)[C@H](O)C[C@]54O)C[C@H]3O[C@@H]2O1
inhibition [10]: Dose-dependent effect

SMILES: C[C@@H]1C[C@@]2(NC(=O)CS2)[C@]2(O)O[C@@H]3C[C@@]4(C=O)[C@@H](CC[C@@H]5[C@@H]4CC[C@]4(C)[C@@H](C6=CC(=O)OC6)CC[C@]54O)C[C@H]3O[C@@H]2O1
inhibition [10]: Dose-dependent effect

SMILES: C[C@@H]1C[C@@]2(NCCS2)[C@]2(O)O[C@@H]3C[C@@]4(C=O)[C@@H](CC[C@@H]5[C@@H]4CC[C@]4(C)[C@@H](C6=CC(=O)OC6)CC[C@]54O)C[C@H]3O[C@@H]2O1
inhibition [10]: Dose-dependent effect

SMILES: C[C@@H]1C[C@H](O)[C@]2(O)O[C@@H]3C[C@@]4(C=O)[C@@H](CC[C@@H]5[C@@H]4CC[C@]4(C)[C@@H](C6=CC(=O)OC6)CC[C@]54O)C[C@H]3O[C@@H]2O1
Activity [9]: inactive
inhibition [10]: Dose-dependent effect

SMILES: C[C@@H]1C[C@@]2(N=CCS2)[C@]2(O)O[C@@H]3C[C@@]4(C=O)[C@@H](CC[C@@H]5[C@@H]4CC[C@]4(C)[C@@H](C6=CC(=O)OC6)CC[C@]54O)C[C@H]3O[C@@H]2O1 [USCHARIN]
Activity (MEB5 [11]): inactive
Activity (MEB5 [12]): 20.8%
inhibition [1]: Active
Activity (MEB5 [13]): 19.5 um
inhibition [14]: inactive
Activity [9]: inactive
Activity (MEB5 [15]): inactive
Activity (LS174T): inactive
inhibition [6]: Active
inhibition [16]: Active
Activity (MEB5 [17]): inactive
inhibition [10]: Dose-dependent effect
Activity (MEB5 [18]): Active
Activity (MEB5 [19]): inactive
inhibition [20]: Active
inhibition (MEB5 [21]): inactive
Activity (MEB5 [22]): 36%
inhibition [23]: Active
